# In PMC5848258 (Clinical Infectious Diseases: An Official Publication of …, 2017):
# Marks after values point to notes of the source that are not given here.
# How the values were obtained:
# [1] = healthy subjects; ref Bristol-Myers Squibb, data on file; cited from earlier work
# HIV-1 subtype B [2] = test: Change in plasma HIV-1 RNA, GSK3532795 monotherapy for 10 days; assay type: in vivo, human
# Outline: (§1)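 HIV-1-infected adults aged 18–55 with plasma HIV-1 RNA ≥5000 copies/mL and CD4+ count ≥200 cells/µL, PI- and MI-naive, were randomized 4:1 to test compound or placebo, double-blind. Dosing was once daily by oral suspension after a ≥10-hour fast for 10 days: part A subtype B, 5–120 mg; part C subtype C, 40 or 120 mg. Plasma HIV-1 RNA was measured by real-time PCR at screening and on days 1–14, 17, 19 and 24–26.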
# HIV-1 subtype B [3] = test: Exposure–response relationship; assay type: in vivo, human; conditions: Part A
# Outline: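 Part A subjects received the test compound orally, fasted, once daily for 10 days. Plasma concentration at 24 hours on day 10 was measured by validated LC/MS. It was related to the maximum change from baseline in log10 HIV-1 RNA with a 3-parameter […] Emax model, Y = E0 + Emax*C/(EC50 + C).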
# HIV-1 Gag = conditions: in vitro, compared with BVM; cited from earlier work
# [4] = Solubility in aqueous media; assay type: physicochemical
# Safety assessments = assay type: in vivo, human; conditions: for Any AE / Deaths / Discontinuations due to AE(s) / Grade 3–4 related AEs / Laboratory abnormalities (grade 3–4) / Serious AEs: Parts A/C
# Outline: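 Over the 10-day once-daily oral monotherapy (test compound or placebo, double-blind, fasted) and follow-up, staff recorded vital signs, physical examination, laboratory measurements, ECG and adverse events. Adverse events were coded with MedDRA version 17.1. Investigators graded their severity and their relationship to study drug.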
# HIV-1 = conditions: cited from earlier work
# [5] = Plasma pharmacokinetics of GSK3532795, part C; assay type: in vivo, human; conditions: for AUC / Cmax / Tmax: human, plasma, oral
# Outline: (§2)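 The test compound was given as monotherapy by oral suspension after a ≥10-hour fast, once daily for 10 days (part A subtype B, 5–120 mg; part C subtype C, 40 or 120 mg). Serial blood samples were taken on days 1 and 10, with troughs on days 2, 4, 6 and 8. Plasma levels were measured by validated LC/MS and analysed noncompartmentally. Dose proportionality was assessed with a power model on log exposure versus log dose.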
# [6] = Plasma pharmacokinetics of GSK3532795, part B; assay type: in vivo, human; conditions: for AUC increase compared with the same dose given as monotherapy: fed vs fasted monotherapy; for AUC / concentration at 24 h / Cmax / Tmax: human, plasma, oral; for AUC: AUCtau (%CV); for concentration at 24 h: C24 (%CV); for Cmax: Cmax (%CV); for Tmax: median (min–max)
# Outline: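 Male subtype B-infected subjects took the test compound (40 or 80 mg) once daily with atazanavir 400 mg, or with atazanavir/ritonavir 300 mg/100 mg. Dosing was open-label, as an oral suspension with breakfast, for 28 days. Serial samples were taken on days 1 and 10, with troughs on days 2, 4, 6 and 8. Plasma levels were measured by validated LC/MS and analysed noncompartmentally.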
# HIV-1 subtype C = test: Change in plasma HIV-1 RNA, GSK3532795 monotherapy for 10 days; assay type: in vivo, human; conditions: for Median of the maximum change from baseline in HIV-1 RNA / Median decline (baseline to day 11) in HIV-1 RNA: Part C
# Outline: as §1
# [7] = Plasma pharmacokinetics of GSK3532795, part A; assay type: in vivo; conditions: human, oral
# Outline: as §2
# [8] = cited from earlier work
# [9] = Part B, fed, 40 mg + ATV 300 mg + RTV 100 mg QD
# [10] = Part B, fed, 40 mg + ATV 400 mg QD
# [11] = Part B, fed, 80 mg + ATV 400 mg QD
structure (smiles),measurement,setting,value
C=C(C)[C@@H]1CC[C@]2(NCCN3CCS(=O)(=O)CC3)CC[C@]3(C)[C@H](CC[C@@H]4[C@@]5(C)CC=C(c6ccc(C(=O)O)cc6)C(C)(C)[C@@H]5CC[C@]43C)[C@@H]12 [GSK3532795],Half-life (T1/2),[1],approximately 35 hours
same,Decline in HIV-1 RNA,"HIV-1 subtype B [2]; Part A, 20–120 mg QD dose groups",> 1 log10
same,Plateau of decline in HIV-1 RNA,"HIV-1 subtype B [2]; Part A, 40–120 mg QD dose groups",approximately 1.64 log10 copies/mL
same,Median decline (baseline to day 11) in HIV-1 RNA,"HIV-1 subtype B [2]; Part A, 40–120 mg QD, consistently from approximately day 7",> 1 log10 copies/mL
same,Range of median of the maximum decline in HIV-1 RNA,"HIV-1 subtype B [2]; Part A, 40–120 mg QD, in the presence of baseline Gag polymorphisms (n = 15)",−1.43 to −1.98 log10 copies/mL
same,Median of the maximum change in HIV-1 RNA from baseline to study discharge on day 24,"HIV-1 subtype B [2]; Part A, across all GSK3532795 groups (5–120 mg QD)",−0.50 to −1.70 log10 copies/mL
same,Median maximum decline in HIV-1 RNA,HIV-1 subtype B [2]; following 10 days of monotherapy in subtype B–infected subjects,1.70 log10 copies/mL
same,Predicted maximum decline in HIV-1 RNA from baseline,HIV-1 subtype B [3]; Emax model,approximately 1.7 log10 copies/mL
same,C24 at which apparent response plateau was achieved,HIV-1 subtype B [3]; steady-state C24 vs maximum change in HIV-1 RNA,≥ 500 ng/mL
same,Binding to HIV-1 Gag,HIV-1 Gag,binds reversibly to HIV-1 Gag with greater affinity than BVM
same,solubility,[4],< 1 µg/mL
same,Any AE,Safety assessments; 5 mg QD (n=8),5 (62.5) n (%)
same,Deaths,Safety assessments; 5 mg QD (n=8),0 n (%)
same,Discontinuations due to AE(s),Safety assessments; 5 mg QD (n=8),0 n (%)
same,Grade 3–4 related AEs,Safety assessments; 5 mg QD (n=8),0 n (%)
same,Laboratory abnormalities (grade 3–4),Safety assessments; 5 mg QD (n=8),0 n (%)
same,Serious AEs,Safety assessments; 5 mg QD (n=8),0 n (%)
same,Any AE,Safety assessments; 10 mg QD (n=8),4 (50.0) n (%)
same,Deaths,Safety assessments; 10 mg QD (n=8),0 n (%)
same,Discontinuations due to AE(s),Safety assessments; 10 mg QD (n=8),0 n (%)
same,Grade 3–4 related AEs,Safety assessments; 10 mg QD (n=8),0 n (%)
same,Laboratory abnormalities (grade 3–4),Safety assessments; 10 mg QD (n=8),0 n (%)
same,Serious AEs,Safety assessments; 10 mg QD (n=8),0 n (%)
same,Any AE,Safety assessments; 20 mg QD (n=8),4 (50.0) n (%)
same,Deaths,Safety assessments; 20 mg QD (n=8),0 n (%)
same,Discontinuations due to AE(s),Safety assessments; 20 mg QD (n=8),0 n (%)
same,Grade 3–4 related AEs,Safety assessments; 20 mg QD (n=8),0 n (%)
same,Laboratory abnormalities (grade 3–4),Safety assessments; 20 mg QD (n=8),0 n (%)
same,Serious AEs,Safety assessments; 20 mg QD (n=8),0 n (%)
same,Any AE,Safety assessments; 40 mg QD (n=16),8 (50.0) n (%)
same,Deaths,Safety assessments; 40 mg QD (n=16),0 n (%)
same,Discontinuations due to AE(s),Safety assessments; 40 mg QD (n=16),0 n (%)
same,Grade 3–4 related AEs,Safety assessments; 40 mg QD (n=16),0 n (%)
same,Laboratory abnormalities (grade 3–4),Safety assessments; 40 mg QD (n=16),0 n (%)
same,Serious AEs,Safety assessments; 40 mg QD (n=16),0 n (%)
same,Any AE,Safety assessments; 80 mg QD (n=8),7 (87.5) n (%)
same,Deaths,Safety assessments; 80 mg QD (n=8),0 n (%)
same,Discontinuations due to AE(s),Safety assessments; 80 mg QD (n=8),0 n (%)
same,Grade 3–4 related AEs,Safety assessments; 80 mg QD (n=8),0 n (%)
same,Laboratory abnormalities (grade 3–4),Safety assessments; 80 mg QD (n=8),0 n (%)
same,Serious AEs,Safety assessments; 80 mg QD (n=8),0 n (%)
same,Any AE,Safety assessments; 120 mg QD (n=15),10 (66.6) n (%)
same,Deaths,Safety assessments; 120 mg QD (n=15),0 n (%)
same,Discontinuations due to AE(s),Safety assessments; 120 mg QD (n=15),0 n (%)
same,Grade 3–4 related AEs,Safety assessments; 120 mg QD (n=15),0 n (%)
same,Serious AEs,Safety assessments; 120 mg QD (n=15),0 n (%)
same,Laboratory abnormalities (grade 3–4),"Safety assessments; 120 mg QD (n=15), grade 3 transient neutropenia reported as related to GSK3532795",1 (6.7)^c n (%)
same,Cases of hyperbilirubinemia,Safety assessments; during GSK3532795 monotherapy,no cases
same,EC50 shift in the presence of serum,HIV-1,5.4 fold
same,"Effect when combined with other antiretrovirals, including integrase inhibitors",HIV-1; in vitro studies,additive
same,Increase in Cmax and AUCtau between 40 mg and 120 mg,"[5]; Part C, monotherapy, less than dose-proportional",~ 2 fold
same,AUC,[5]; 40 mg,25600 ng·h/mL
same,Cmax,[5]; 40 mg,1560 ng/mL
same,Tmax,[5]; 40 mg,3 h
same,AUC,[5]; 120 mg,54000 ng·h/mL
same,Cmax,[5]; 120 mg,3380 ng/mL
same,Tmax,[5]; 120 mg,3 h
same,Increase in exposures compared with the same dose given as monotherapy fasted,[6]; GSK3532795 + ATV alone in the fed state,up to 50%
same,AUC increase compared with the same dose given as monotherapy,"[6]; Part B, 40 mg + ATV alone",approximately 40%
same,AUC increase compared with the same dose given as monotherapy,"[6]; Part B, 80 mg + ATV alone",~50%
same,Exposures higher with ATV/RTV relative to administration with ATV alone,"[6]; Part B, GSK3532795 40 mg",~ 10%
same,Increase in exposures between 40 mg and 80 mg,"[6]; Part B, coadministered with ATV alone, fed",~ 2 fold
same,Tmax delay,"[6]; Part B, with ATV ± RTV in the fed state",1 to 2 h
same,AUC,[6]; [9],34200 ng·h/mL
same,AUC,[6]; [10],31400 ng·h/mL
same,AUC,[6]; [11],59900 ng·h/mL
same,concentration at 24 h,[6]; [9],1160 ng/mL
same,concentration at 24 h,[6]; [10],1100 ng/mL
same,concentration at 24 h,[6]; [11],2010 ng/mL
same,Cmax,[6]; [9],1850 ng/mL
same,Cmax,[6]; [10],1670 ng/mL
same,Cmax,[6]; [11],3160 ng/mL
same,Tmax,[6]; [9],5 h
same,Tmax,[6]; [10],4.5 h
same,Tmax,[6]; [11],4.5 h
same,Decline in HIV-1 RNA,"HIV-1 subtype C; 10 days of 40 mg or 120 mg QD monotherapy, subtype C–infected subjects with ≥1 of 3 Gag polymorphisms at baseline",> 1 log10
same,Median of the maximum change from baseline in HIV-1 RNA,HIV-1 subtype C; 40 mg QD,−1.35 log10 copies/mL
same,Median decline (baseline to day 11) in HIV-1 RNA,"HIV-1 subtype C; 40 mg QD, observed after day 8",> 1 log10 copies/mL
same,Median of the maximum change from baseline in HIV-1 RNA,HIV-1 subtype C; 120 mg QD,−1.26 log10 copies/mL
same,Median decline (baseline to day 11) in HIV-1 RNA,"HIV-1 subtype C; 120 mg QD, observed after day 10",> 1 log10 copies/mL
same,Tmax,[7],3 h
same,half-life,[7],30 to 35 h
same,AUC,[7]; 5 mg,2720 ng·h/mL
same,Cmax,[7]; 5 mg,171 ng/mL
same,Tmax,[7]; 5 mg,3 h
same,concentration at 24 h,[7]; 5 mg,81.6 ng/mL
same,half-life,[7]; 5 mg,32.7 h
same,AUC,[7]; 10 mg,5170 ng·h/mL
same,Cmax,[7]; 10 mg,337 ng/mL
same,Tmax,[7]; 10 mg,3 h
same,concentration at 24 h,[7]; 10 mg,139 ng/mL
same,half-life,[7]; 10 mg,33.1 h
same,AUC,[7]; 20 mg,11800 ng·h/mL
same,Cmax,[7]; 20 mg,705 ng/mL
same,Tmax,[7]; 20 mg,4 h
same,concentration at 24 h,[7]; 20 mg,326 ng/mL
same,half-life,[7]; 20 mg,29.7 h
same,AUC,[7]; 40 mg,23000 ng·h/mL
same,Cmax,[7]; 40 mg,1480 ng/mL
same,Tmax,[7]; 40 mg,3 h
same,concentration at 24 h,[7]; 40 mg,713 ng/mL
same,half-life,[7]; 40 mg,33.8 h
same,AUC,[7]; 80 mg,39300 ng·h/mL
same,Cmax,[7]; 80 mg,2470 ng/mL
same,Tmax,[7]; 80 mg,3 h
same,concentration at 24 h,[7]; 80 mg,1150 ng/mL
same,half-life,[7]; 80 mg,30 h
same,AUC,[7]; 120 mg,44200 ng·h/mL
same,Cmax,[7]; 120 mg,2810 ng/mL
same,Tmax,[7]; 120 mg,2.5 h
same,concentration at 24 h,[7]; 120 mg,1290 ng/mL
same,half-life,[7]; 120 mg,34.9 h
same,Human serum binding,[8],86%
